Data as given in ChEMBL document CHEMBL5576157, “"Seasoning" antimalarial drugs' action: chloroquine bile salts as novel triple-stage antiplasmodial hits” (RSC Med Chem, 2024).
The source made the active and inactive calls. The calls are words filed in the database; no cut-off is given here.

Key:
Plasmodium falciparum [1] = assay: Antimalarial activity against stage III gametocytes of Plasmodium falciparum 3D7 expressing GFP infected erythrocytes assessed inhibition of gametocyte level at 10 uM after 72 hrs followed by compound washout and measured after 24 hrs by Giemsa-staining based microscopic analysis relative to control; type: functional; details: 3D7, Erythrocyte
In short: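 P. falciparum 3D7HT-GFP was sorbitol-synchronized, and schizonts were Percoll-purified and cultured at 3% hematocrit until stage III gametocytes appeared. Microcultures of 1 mL (1-2% gametocytemia, 2.5% hematocrit) got 10 µM compound or DMSO (<0.3%) for 72 h, then compound-free medium for 24 h. Stage IV/V gametocytes were counted per 3000 RBC on Giemsa smears, in duplicate by two microscopists. Inhibition = 100 − (treated/drug-free control ×100).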

Erythrocyte = assay: Hemolytic activity in RBC (unknown origin) assessed as hemolysis at 10 uM incubated for 1 hr by microplate reader assay; type: toxicity, cell-based; details: human
In short: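 Human blood had plasma removed by spinning. RBC were washed three times in 0.01 M PBS pH 7.4 and set to 6% hematocrit. They were mixed with an equal volume of compound at 20 µM in PBS with 1.3% DMSO and kept 1 h at 37 °C, then spun. Supernatant A450 was read. Hemolysis % was scaled between PBS/0.65% DMSO (negative) and 1% Triton X-100 (positive).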

Plasmodium falciparum [2] = assay: Antimalarial activity against blood stage chloroquine-sensitive Plasmodium falciparum 3D7 expressing GFP infected in erythrocytes assessed as inhibition of parasite growth at 10 uM incubated for 72 hrs by flow cytometry analysis relative to control; type: functional; details: 3D7, Erythrocyte
In short: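 Unsynchronized P. falciparum 3D7-GFP culture (0,6% hematocrit, 0,5% parasitaemia) was exposed to 10 µM compound for 72 h at 37 °C and 5% CO2. Growth was read by flow cytometry of GFP (Fl-1, 488 nm excitation), counting 20,000–40,000 erythrocytes per well.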

[3] = Stability of compound assessed as degradation temperature at 25 to 500 degreeC under N2 gas by thermogravimetric analysis; type: physicochemical
In short: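 Thermogravimetric analysis heated samples from 25 to 500 °C at 5 °C/min under N2 flowing at 50 mL·min⁻¹.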

Huh-7 = assay: Cytotoxicity against human Huh-7 cells assessed as reduction in cell viability at 10 uM by AlamarBlue assay; type: toxicity, cell-based; details: huh-7, 10 µM
In short: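 Huh-7 hepatoma cells were cultured in RPMI with 10% FCS, non-essential amino acids, glutamine, penicillin/streptomycin and 10 mM HEPES pH 7, at 37 °C and 5% CO2, within the liver-stage infection setup. Viability was read by AlamarBlue following the manufacturer's protocol.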

Plasmodium falciparum [4] = assay: Antimalarial activity against blood stage chloroquine-sensitive Plasmodium falciparum 3D7 expressing GFP infected in erythrocytes assessed as reduction in parasitemia incubated for 72 hrs by flow cytometry analysis; type: functional, organism-based; details: 3D7, Erythrocyte
In short: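 Growth was read by flow cytometry on the GFP channel (488 nm excitation), counting 20,000–40,000 RBC per well. IC50 values were fitted from the curves and reported as the mean of at least three experiments, each in duplicate.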

Plasmodium falciparum [5] = assay: Antimalarial activity against blood stage chloroquine-resistant Plasmodium falciparum Dd2 infected in erythrocytes assessed as reduction in parasitemia incubated for 72 hrs by flow cytometry analysis; type: functional, organism-based; details: Dd2, Erythrocyte
Plasmodium berghei = assay: Antimalarial activity against Plasmodium berghei sporozoites expressing firefly luciferase infected in human Huh-7 cells assessed reduction in parasite growth at 10 uM preincubated for 1 hr followed by infection and measured after 48 hrs by luminescence analysis; type: functional, organism-based; details: time 49.0 hrs
In short: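 Huh-7 hepatoma cells were grown in RPMI with 10% FCS, non-essential amino acids, glutamine, penicillin/streptomycin and 10 mM HEPES pH 7, at 37 °C and 5% CO2. Cells were seeded at 1.2×10⁴/well the day before. Compound medium was added ~1 h before infection with firefly luciferase P. berghei sporozoites freshly dissected from mosquito salivary glands, then spun at 1700 g for 5 min. Parasite load was read at 48 h by lysate luminescence after luciferin addition.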

Row | SMILES | inhibition at 10 µM (Plasmodium falciparum [1]) | Activity (Erythrocyte) | inhibition at 10 µM (Plasmodium falciparum [2]) | T [3] | Activity (Huh-7) | IC50 (Plasmodium falciparum [4]) | IC50 (Plasmodium falciparum [5]) | Activity (Plasmodium berghei)
1 | CCN(CC)CCCC(C)Nc1ccnc2cc(Cl)ccc12.O=P(O)(O)O.O=P(O)(O)O (centres undefined) [CHLOROQUINE PHOSPHATE] | 72% | Non-Toxic | 98% |  |  |  |  | 
2 | C[C@H](CCC(=O)O)[C@H]1CC[C@H]2[C@@H]3CC[C@@H]4C[C@H](O)CC[C@]4(C)[C@H]3CC[C@]12C [LITHOCHOLIC ACID] | 65% | Non-Toxic |  | 355 °C |  |  |  | 
3 | CCN(CC)CCCC(C)Nc1ccnc2cc(Cl)ccc12.C[C@H](CCC(=O)O)[C@H]1CC[C@H]2[C@@H]3CC[C@@H]4C[C@H](O)CC[C@]4(C)[C@H]3C[C@H](O)[C@]12C | 86% | Non-Toxic | 97% | 242 °C | Non-Toxic |  |  | 
4 | CCN(CC)CCCC(C)Nc1ccnc2cc(Cl)ccc12.C[C@H](CCC(=O)NCC(=O)O)[C@H]1CC[C@H]2[C@@H]3[C@H](O)C[C@@H]4C[C@H](O)CC[C@]4(C)[C@H]3C[C@H](O)[C@]12C | 86% | Non-Toxic | 97% | 361 °C | Non-Toxic |  |  | 
5 | COc1cc(NC(C)CCCN)c2ncccc2c1.O=P(O)(O)O.O=P(O)(O)O (centres undefined) [PRIMAQUINE PHOSPHATE] | 93% | Non-Toxic | 83% |  |  | 415 nM | 464 nM | 
6 | C[C@H](CCC(=O)O)[C@H]1CC[C@H]2[C@@H]3CC[C@@H]4C[C@H](O)CC[C@]4(C)[C@H]3C[C@H](O)[C@]12C [DEOXYCHOLIC ACID] | 42% | Non-Toxic |  | 357 °C |  |  |  | 
7 | C[C@H](CCC(=O)O)[C@H]1CC[C@H]2[C@@H]3[C@H](O)C[C@@H]4C[C@H](O)CC[C@]4(C)[C@H]3C[C@H](O)[C@]12C [CHOLIC ACID] | 39% | Non-Toxic |  | 360 °C |  |  |  | 
8 | COc1cc(NC(C)CCCN)c2ncccc2c1.C[C@H](CCC(=O)O)[C@H]1CC[C@H]2[C@@H]3[C@H](O)C[C@@H]4C[C@H](O)CC[C@]4(C)[C@H]3CC[C@]12C | 80% | Non-Toxic | 82% | 366 °C | Non-Toxic | 380 nM |  | 
9 | C[C@H](CCC(=O)NCC(=O)O)[C@H]1CC[C@H]2[C@@H]3[C@H](O)C[C@@H]4C[C@H](O)CC[C@]4(C)[C@H]3C[C@H](O)[C@]12C [GLYCOCHOLIC ACID] | 41% | Non-Toxic |  | 328 °C |  |  |  | 
10 | CCN(CC)CCCC(C)Nc1ccnc2cc(Cl)ccc12.C[C@H](CCC(=O)O)[C@H]1CC[C@H]2[C@@H]3[C@H](O)C[C@@H]4C[C@H](O)CC[C@]4(C)[C@H]3CC[C@]12C | 87% | Non-Toxic | 97% | 255 °C | Non-Toxic |  |  | 
11 | COc1cc(NC(C)CCCN)c2ncccc2c1.C[C@H](CCC(=O)O)[C@H]1CC[C@H]2[C@@H]3[C@H](O)C[C@@H]4C[C@H](O)CC[C@]4(C)[C@H]3C[C@H](O)[C@]12C | 91% | Non-Toxic | 82% | 359 °C | Non-Toxic | 589 nM |  | 
12 | COc1cc(NC(C)CCCN)c2ncccc2c1.C[C@H](CCC(=O)O)[C@H]1CC[C@H]2[C@@H]3CC[C@@H]4C[C@H](O)CC[C@]4(C)[C@H]3CC[C@]12C [listing 1 of 2 here] |  |  |  |  |  |  |  | Active
13 | C[C@H](CCC(=O)NCCCCNc1ccnc2cc(Cl)ccc12)[C@H]1CC[C@H]2[C@@H]3[C@H](O)C[C@@H]4C[C@H](O)CC[C@]4(C)[C@H]3C[C@H](O)[C@]12C | 91% | Non-Toxic |  | 250 °C | Non-Toxic | 108 nM | 562 nM | Active
14 | CCN(CC)CCCC(C)Nc1ccnc2cc(Cl)ccc12.C[C@H](CCC(=O)O)[C@H]1CC[C@H]2[C@@H]3CC[C@@H]4C[C@H](O)CC[C@]4(C)[C@H]3CC[C@]12C [listing 1 of 2 here] | 90% | Non-Toxic | 97% | 367 °C | Non-Toxic |  |  | 
15 | CCN(CC)CCCC(C)Nc1ccnc2cc(Cl)ccc12.C[C@H](CCC(=O)O)[C@H]1CC[C@H]2[C@@H]3[C@H](O)C[C@@H]4C[C@H](O)CC[C@]4(C)[C@H]3C[C@H](O)[C@]12C | 88% | Non-Toxic | 97% | 253 °C | Non-Toxic |  |  | 
16 | COc1cc(NC(C)CCCN)c2ncccc2c1.C[C@H](CCC(=O)O)[C@H]1CC[C@H]2[C@@H]3CC[C@@H]4C[C@H](O)CC[C@]4(C)[C@H]3CC[C@]12C [listing 2 of 2 here] | 83% | Non-Toxic | 82% | 253 °C | Non-Toxic | 424 nM |  | 
17 | COc1cc(NC(C)CCCN)c2ncccc2c1.C[C@H](CCC(=O)NCC(=O)O)[C@H]1CC[C@H]2[C@@H]3[C@H](O)C[C@@H]4C[C@H](O)CC[C@]4(C)[C@H]3C[C@H](O)[C@]12C | 81% | Non-Toxic | 82% | 255 °C | Non-Toxic | 384 nM |  | 
18 | COc1cc(NC(C)CCCN)c2ncccc2c1.C[C@H](CCC(=O)O)[C@H]1CC[C@H]2[C@@H]3CC[C@@H]4C[C@H](O)CC[C@]4(C)[C@H]3C[C@H](O)[C@]12C | 86% | Non-Toxic | 82% | 348 °C | Non-Toxic | 600 nM |  | 
19 | CCN(CC)CCCC(C)Nc1ccnc2cc(Cl)ccc12.C[C@H](CCC(=O)O)[C@H]1CC[C@H]2[C@@H]3CC[C@@H]4C[C@H](O)CC[C@]4(C)[C@H]3CC[C@]12C [listing 2 of 2 here] |  |  |  |  |  |  |  | Active
